High-throughput results as filed in PubChem.
UPR XBP1 act = adaptive UPR (XBP1) activation | 330,000 tested, 0.33% active | CHO-XBP1 luciferase reporter, IRE1-XBP1 UPR activation, luminescence; percent of tunicamycin response, DMSO as zero | AID 463104 | activation, % at 20 µM;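 active = versus positive control, 20 µM dose yields 30% or more activation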
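Assay system: CHO-XBP1 luciferase reporter cells; Schedule: 6 h treatment, 37 °C; Detection: glow luminescence from Steady-Glo reagent; Benchmarks: high control tunicamycin 10 µg/mL final, low control DMSO vehicle only.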
CHOP inh = blocks CHOP induction under ER stress. 220,000 tested, 3.8% active. inhibition, % at 10 µM. CHO-K1 CHOP-promoter luciferase, tunicamycin-induced, 15-18 h. AID 2732;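 active = compounds that reduced the stress-induced luciferase reporter signal by more than about 70% of percent inhibition, limit read from the data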
CHOP UPR activ = activators of apoptotic arm of unfolded protein response (CHOP); CHO-CHOP luciferase reporter, UPR activation, luminescence; percent of tunicamycin response over DMSO baseline; activation, % at 10 µM; 330,000 tested, 0.34% active; AID 449763;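 active = at 10 µM dose, activation of 40% or more, normalized to positive control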
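System: CHO-CHOP luciferase reporter cell line; amount: 500 cells/well; buffer or medium: F12 medium containing 10% fetal bovine serum; incubation: 6 h compound exposure at 37 °C after overnight seeding; measured by: luciferase luminescence after 10 min with Steady-Glo reagent; evaluation: % reporter activation, DMSO baseline versus tunicamycin full activation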
697 NFkB inh = inhibitors of the PMA/ionomycin-induced NF-kB reporter in 697 B cells; 697 B-cell NF-kB luciferase reporter, 16 h; inhibition, % at 4 µM; 330,000 tested, 0.33% active; AID 435022; in the data active = inhibition above about 35%
Jurkat NFkB inh = lowers PMA/ionomycin-induced NF-kB signal in Jurkat cells. inhibition, % at 4 µM. 330,000 tested, 0.53% active. PMA/ionomycin-induced NF-kB luciferase reporter, luminescence; in the data active = inhibition above about 50%
Large screens that a line does not name were inactive. Shown is part of a subset that was picked to be rich in hits.

CNC(=O)Nc1ccc(C2SCCS2)cc1	none
CCc1nc(N2CCCCC2)c2oc3ccccc3c2n1	CHOP inh 89
COC(=O)c1cc(S(=O)(=O)N2CCC(c3cc(OC)ccc3OC)C2)c[nH]1 (centres undefined)	none (no result: CHOP inh)
COc1ccc(C(=O)NC(Cn2ccnc2)C(C)(C)C)cc1OC1CCN(C(C)C)CC1 (centres undefined)	none (no result: CHOP inh)
CCCOc1ccc(S(=O)(=O)NCCCN2CCOCC2)c2ccccc12	CHOP inh 71
CCOC(=O)c1oc2cc(C)cc(C)c2c1C	none
CC(=O)C1=C(C)NC(SCC(=O)Nc2nc3ccccc3s2)=C(C#N)C1c1ccc(Cl)cc1 (centres undefined)	CHOP inh 85
C/C(=N\N=C(/N)SC1CC(=O)N(c2ccc(Br)cc2)C1=O)c1cccs1 (centres undefined)	CHOP inh 87
COC(=O)c1cc(Nc2cc(C)c3c(O)cccc3n2)cc(C(=O)OC)c1	none
CC(=O)NCCCc1nc2ccccc2n1Cc1c(F)cccc1Cl	none
COC(=O)Nc1ccc(S(=O)(=O)Nc2ccc(O)cc2)cc1	CHOP inh 78
CNc1nnc(-c2cc3cc(Cl)ccc3oc2=O)s1	CHOP inh 77.8
Cc1ccccc1-n1ncc2c1CC(C)(C)CC2NC(=O)CCN1CCCCC1=O (centres undefined)	none (no result: CHOP inh)
Cc1cc(C(=O)COC(=O)c2n[nH]c3ccccc23)c(C)n1C	none
CCCCCn1c(N2CCC(C(N)=O)CC2)nc2c1c(=O)[nH]c(=O)n2C	none
CN(C)C(=O)c1ccc(NC(=O)CN2C(=O)NC3(CCCc4ccccc43)C2=O)cc1 (centres undefined)	none (no result: CHOP inh)
C=CCc1ccccc1OCC(=O)N/N=C/c1ccc(OC(C)=O)cc1OC(C)=O	CHOP inh 72.6
Cc1ccc(NC(=O)c2cccc3ccccc23)cc1	none (no result: CHOP inh)
CCCCCc1nc2c(C#N)c(-c3ccc(Cl)cc3)ccn2n1	CHOP inh 92
C(=C\c1ccccc1)/CN1CCN(c2ncnc3c2oc2ccccc23)CC1	CHOP inh 94
COC(=O)c1c(NC(=O)Cn2cnc([N+](=O)[O-])n2)sc2c1CCC(C)C2 (centres undefined)	CHOP inh 75
Cc1cccc(C)c1NC(=O)COc1ccc2c(C)c(Cc3ccccc3)c(=O)oc2c1C	CHOP inh 96
CCC(C)(C)C1CCC(=NNS(=O)(=O)c2ccc(C)c([N+](=O)[O-])c2)CC1 (centres undefined)	CHOP inh 70
CCOc1ccc(-c2nnc3ccc(SCC(=O)Nc4nc5ccc(C)cc5s4)nn23)cc1	none
CC(C)(C)n1nc(-c2ccc(F)cc2)c2c(N)ncnc21	none
Cc1ccc(-c2cn3nc(C)c(C)nc3n2)cc1	CHOP inh 81
O=C(Oc1c(Cl)cc(Cl)c2cccnc12)c1cccc([N+](=O)[O-])c1	CHOP inh 97
COc1cccc(CN2CCC(C(=O)N3CCC(C)CC3)CC2)c1	none
O=C(Nc1ccc(Br)cc1)c1cccn1-c1ncc(C(F)(F)F)cc1Cl	CHOP inh 95
S=C(NCc1ccc(Cl)cc1)Nc1ccc(Cl)cc1Cl	none
O=S(=O)(Nc1ccc(-c2ccc3nncn3n2)cc1)c1cc(F)ccc1F	none (no result: CHOP inh)
CC12CC3CC(C)(C1)CC(C(=O)NCc1cccnc1)(C3)C2	none (no result: CHOP inh)
Clc1ccc2[nH]c3c(c2c1)CCc1cn[nH]c1-3	CHOP inh 87
O=C(COC(=O)CNS(=O)(=O)c1c(Cl)cccc1Cl)Nc1ccccc1Sc1ccccc1	none
C=CCSc1nc(C)c2cc(C)cc(C)c2n1	CHOP inh 96
c1ccc2c3c([nH]c2c1)-c1[nH]ncc1CC3	CHOP inh 71
CC1(C)Cc2c(cnn2-c2ccccc2)-c2c1c1ccccc1n2CC(O)CCl (centres undefined)	CHOP inh 94
O=C(c1ccccc1)C(CCC(CN1CCOCC1)C(=O)c1ccccc1)CN1CCOCC1 (centres undefined)	CHOP inh 98
Cc1ccc([N+](=O)[O-])cc1-c1[nH]c(-c2ccc(O)c(O)c2)nc1-c1ccccc1	none
COC(=O)c1cc(CN2CCN(c3ccccc3C)CC2)ccc1O	CHOP inh 72
Cc1[nH]c2ccccc2c1C(O)CN1CCN(c2cccc(C(F)(F)F)c2)CC1 (centres undefined)	CHOP inh 74
CCC(C)C(Nc1ccc(C(=O)OC)cc1[N+](=O)[O-])C(=O)OC (centres undefined)	CHOP inh 89
CCCC(C)NC(=O)Cc1ccc(S(=O)(=O)N2CCOCC2)s1 (centres undefined)	none (no result: CHOP inh)
COc1ccccc1C(=O)Nc1ccc(N2CCN(C(C)=O)CC2)cc1	CHOP inh 77.3
N#Cc1ncc(Cc2ccccc2)nc1C#N	CHOP UPR activ 60 (no result: CHOP inh)
C/C(=N\NC(=O)c1ccc([N+](=O)[O-])cc1Cl)c1ccccc1	CHOP inh 83
O=C(O)CCC(=O)Nc1nc2ccccc2s1	CHOP inh 72
COc1cccc(Oc2cn[nH]c2-c2ccc(O)cc2O)c1	none (no result: CHOP inh)
CC(C)(C)C1CCC(=NNc2ccc(S(N)(=O)=O)cc2[N+](=O)[O-])CC1 (centres undefined)	CHOP inh 83
Cc1cc(C)c2c(CC(=O)NC(C)C)coc2c1	none
CC1CN=C(c2cccn2Cc2ccc(F)cc2Cl)O1 (centres undefined)	CHOP inh 71.6
COc1ccc(S(=O)(=O)N(CC(=O)N2CCCCCC2)c2ccccc2OC)cc1	none (no result: CHOP inh)
N/C(=N\OC(=O)c1ccc(Cl)cc1Cl)c1ccccn1	CHOP inh 79
CCn1c(=O)c(C(=O)NNS(=O)(=O)c2ccc(C)cc2)c(O)c2ccccc21	none
COc1ccc(-n2cnc3cc(NS(=O)(=O)c4ccc(C)cc4)ccc32)cc1	none
Cc1cc(C)nc(Nc2n[nH]c(COc3ccc4ccccc4c3)n2)n1	CHOP inh 87
COc1ccc(/C(C)=N/NC(=O)CNC(=O)CCc2ccccc2)c(OC)c1	none
CCc1ccc(NC(=O)c2cnc(N3CCN(c4ccccn4)CC3)c3ccccc23)cc1	CHOP inh 74.9
Cc1ccc(CN2C(=O)CSC2c2ccccc2F)cc1 (centres undefined)	none (no result: CHOP inh)
Cc1c(Cl)sn(-c2ccc(Cl)cc2)c1=O	CHOP inh 95
O=C(O)CNS(=O)(=O)c1ccc(Br)s1	none
NNC(=O)c1ccc(CSc2cccc3cccnc23)cc1	none
Cc1ccc2[nH]c3c(N4CCc5ccccc5C4)ncnc3c2c1	CHOP inh 74
Cc1ccccc1CSc1n[nH]c(NS(=O)(=O)c2ccccc2)n1	none
Cc1cc(NC(=O)c2c(F)cccc2Cl)n(-c2nc3ccccc3[nH]2)n1	CHOP inh 75
